Tests used:
[1] = test system: Monkey; experiment: Iron clearing efficiency in monkey at 150 umol/kg; type: functional, Sapajus apella
How it was run: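 Cebus apella monkeys (3.5–4 kg) iron-overloaded with iv iron dextran (~500 mg Fe/kg), ≥60 d before use; single po 150 μmol/kg (monosodium salt or 40% Cremophor RH-40/water). Feces and urine collected every 24 h, 4 d before to 5 d after dosing; iron by flame AAS. ICE = 2-day post-drug output minus 4-day pre-drug mean, over theoretical (2:1 complex), percent; mean ± SEM.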

[2] = test system: Rattus norvegicus; experiment: Iron clearing efficiency in Sprague-Dawley rat at 300 umol/kg, po; type: functional
How it was run: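 Bile-duct-cannulated, non-iron-overloaded male Sprague-Dawley rats (400–450 g) given single oral dose, 150 or 300 μmol/kg, as water solution, in 40% Cremophor RH-40/water, or monosodium salt. Bile every 3 h up to 48 h, urine every 24 h; iron by flame AAS. Efficiency = (treated minus control iron excretion)/theoretical output (2:1 complex), percent; mean ± SEM.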

[3] = Drug level in Sprague-Dawley rat plasma at 300 umol/kg, sc after 2 hrs; type: ADME, organism-based
How it was run: (§1)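 Plasma: male Sprague-Dawley rats (250–350 g) dosed sc once at 300 μmol/kg as monosodium salt; blood by cardiac puncture into sodium citrate, centrifuged; methanol deproteinization, filtered, HPLC-UV 310 nm, detection limit 0.5 μM; μM, mean of n = 3 per time point.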

[4] = (§2) Drug level in Sprague-Dawley rat plasma at 300 umol/kg, sc after 0.5 hrs; type: ADME, organism-based; conditions: Sprague-Dawley, plasma, 300 umol/kg; how it was run: as §1
[5] = test system: Rattus norvegicus; experiment: Drug level in Sprague-Dawley rat kidney at 300 umol/kg, sc after 0.5 hrs; type: ADME, organism-based; conditions: in vivo
How it was run: (§3)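 Kidney level after single sc 300 μmol/kg monosodium salt in male Sprague-Dawley rats (250–350 g), n = 3 per time point. Water homogenate (1:2 w/v), methanol protein precipitation, 0.2 μm filtration, RP amide C16 HPLC with UV at 310 nm; linear range 1–1000 μM; reported as nmol/g wet weight, mean.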

[6] = test system: Rattus norvegicus; experiment: Toxicity in Sprague-Dawley rat at 384 umol/kg, po; type: organism-based; conditions: in vivo
How it was run: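 Male Sprague-Dawley rats (250–300 g), fasted overnight, gavaged once daily at 384 μmol/kg/d for up to 10 d; fed ~3 h post-dose for 5 h, then fasted. Age-matched controls; monitored at least three times daily, moribund animals euthanized; survivors sacrificed one day after last dose for histopathology.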

[7] = test system: Rattus norvegicus; experiment: Drug level in Sprague-Dawley rat heart at 300 umol/kg, sc after 4 hrs; type: ADME, organism-based; conditions: in vivo
How it was run: (§4)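 Heart drug level: male Sprague-Dawley rats (250–350 g), single sc injection of monosodium salt, 300 μmol/kg; CO2 euthanasia at set times (n = 3 per time point). Tissue homogenized in water 1:2 (w/v), proteins precipitated with 3 vol CH3OH at −20 °C 20 min, filtered; reversed-phase HPLC, UV 310 nm, calibration-curve quantitation; nmol/g wet weight, mean.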

[8] = test system: Rattus norvegicus; experiment: Drug level in Sprague-Dawley rat pancreas at 300 umol/kg, sc after 4 hrs; type: ADME, organism-based; conditions: in vivo
How it was run: (§5)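 Pancreas concentration: single sc 300 μmol/kg (monosodium salt) to male Sprague-Dawley rats (250–350 g), three rats per time point, CO2 euthanasia. Tissue homogenate in water (1:2 w/v), CH3OH protein precipitation, filtration, RP HPLC with 310 nm UV detection; nmol/g wet weight, mean.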

[9] = Partition coefficient, log P of the compound; type: physicochemical; conditions: octanol/water
How it was run: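 Shake-flask direct partition between octanol and TRIS buffer, pH 7.4; expressed as log of the fraction in the octanol layer (log P_app).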

[10] = test system: Rattus norvegicus; experiment: Drug level in Sprague-Dawley rat heart at 300 umol/kg, sc after 0.5 hrs; type: ADME, organism-based; conditions: in vivo; how it was run: as §4
[11] = test system: Rattus norvegicus; experiment: Drug level in Sprague-Dawley rat liver at 300 umol/kg, sc after 0.5 hrs; type: ADME, organism-based; conditions: in vivo
How it was run: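 Liver sampled from male Sprague-Dawley rats (250–350 g) given one sc dose, 300 μmol/kg, as monosodium salt; n = 3 per time point. Homogenized in water, methanol-precipitated, filtered, analysed by HPLC-UV at 310 nm against calibration curves; nmol compound per g wet weight, mean; O-demethylated metabolite also measured.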

[12] = test system: Rattus norvegicus; experiment: Drug level in Sprague-Dawley rat heart at 300 umol/kg, sc after 8 hrs; type: ADME, organism-based; conditions: in vivo; how it was run: as §4
[13] = test system: Rattus norvegicus; experiment: as §2; type: ADME, organism-based; conditions: in vivo, 0.5 h; how it was run: as §1
[14] = test system: Rattus norvegicus; experiment: Drug level in Sprague-Dawley rat kidney at 300 umol/kg, sc after 1 hr; type: ADME, organism-based; conditions: in vivo; how it was run: as §3
[15] = test system: Rattus norvegicus; experiment: Drug level in Sprague-Dawley rat pancreas at 300 umol/kg, sc after 1 hr; type: ADME, organism-based; conditions: in vivo; how it was run: as §5

concentration at 2 h [3] [µM] | concentration at 0.5 h [4] [µM] | Drug uptake [5] [nmol/g] | Drug uptake [7] [nmol/g] | Drug uptake [8] [nmol/g] | logP [9] | Drug uptake [10] [nmol/g] | Drug uptake [11] [nmol/g] | Drug uptake [12] [nmol/g] | Cp [13] [µM] | Drug uptake [14] [nmol/g] | Drug uptake [15] [nmol/g] | SMILES | Activity [1] [%] | Activity [2] [%] | Activity [6]
5 | 209 | 667 | – | – | – | – | – | – | – | – | – | O=C(O)[C@H]1CSC(c2ccc(O)cc2O)=N1 | 4.2 | 2.9 | Non-toxic
– | – | – | 61 | 45 | -0.81 | 380 | 564 | – | – | – | – | COc1ccc(O)c(C2=N[C@@H](C(=O)O)CS2)c1 | 12 | 8.9 | Non-toxic
– | – | 629 | – | – | -1.52 | 42 | – | – | – | – | – | O=C(O)[C@H]1CSC(c2cc(O)ccc2O)=N1 | 1.8 | – | Non-toxic
– | – | 1375 | – | – | -0.95 | 259 | 924 | 3 | 907 | – | – | COc1ccc(C2=N[C@@](C)(C(=O)O)CS2)c(O)c1OC | – | 16.6 | Toxic
– | – | 1216 | – | – | -1.14 | – | – | – | – | – | – | C[C@]1(C(=O)O)CSC(c2cc(O)ccc2O)=N1 | 12.6 | 1 | Non-toxic
– | – | 282 | – | – | – | – | – | – | – | – | – | COc1ccc(C2=N[C@@](C)(C(=O)O)CS2)c(O)c1 | 24.4 | 6.6 | Toxic
– | – | – | – | – | – | – | – | – | – | – | – | COc1ccc(C2=N[C@@H](C(=O)O)CS2)c(O)c1 | 16.2 | 11.6 | Non-toxic
– | – | – | – | – | -1.28 | 185 | – | – | – | – | – | COc1ccc(C2=N[C@@H](C(=O)O)CS2)c(O)c1OC | 12.4 | 11.9 | Non-toxic
13 | 92 | 361 | – | – | – | – | 124 | – | – | 179 | – | C[C@]1(C(=O)O)CSC(c2ccc(O)cc2O)=N1 [DEFERITRIN] | 16.8 | 1.1 | Non-toxic
– | 803 | – | – | – | -0.61 | 208 | 382 | – | – | – | 153 | COc1ccc(O)c(C2=N[C@@](C)(C(=O)O)CS2)c1 | 18.9 | 6.3 | Toxic

Reference: ChEMBL document CHEMBL1138882, “The design, synthesis, and evaluation of organ-specific iron chelators” (J Med Chem, 2006)
